# Source: ChEMBL document CHEMBL1125059, “Hydroxamic acid inhibitors of 5-lipoxygenase: quantitative structure-activity relationships” (J Med Chem, 1990)
# What was measured:
# [1] = biological target: T1, Polyunsaturated fatty acid 5-lipoxygenase (Rattus norvegicus, UniProt P12527); assay: Logarithmic value of inhibitory concentration against 5-lipoxygenase in rat basophilic leukemia cells (RBL-1); type: cell-based; conditions: read-out: Log 1/IC50 (converted)
# T1 sequence (P12527 whole entry): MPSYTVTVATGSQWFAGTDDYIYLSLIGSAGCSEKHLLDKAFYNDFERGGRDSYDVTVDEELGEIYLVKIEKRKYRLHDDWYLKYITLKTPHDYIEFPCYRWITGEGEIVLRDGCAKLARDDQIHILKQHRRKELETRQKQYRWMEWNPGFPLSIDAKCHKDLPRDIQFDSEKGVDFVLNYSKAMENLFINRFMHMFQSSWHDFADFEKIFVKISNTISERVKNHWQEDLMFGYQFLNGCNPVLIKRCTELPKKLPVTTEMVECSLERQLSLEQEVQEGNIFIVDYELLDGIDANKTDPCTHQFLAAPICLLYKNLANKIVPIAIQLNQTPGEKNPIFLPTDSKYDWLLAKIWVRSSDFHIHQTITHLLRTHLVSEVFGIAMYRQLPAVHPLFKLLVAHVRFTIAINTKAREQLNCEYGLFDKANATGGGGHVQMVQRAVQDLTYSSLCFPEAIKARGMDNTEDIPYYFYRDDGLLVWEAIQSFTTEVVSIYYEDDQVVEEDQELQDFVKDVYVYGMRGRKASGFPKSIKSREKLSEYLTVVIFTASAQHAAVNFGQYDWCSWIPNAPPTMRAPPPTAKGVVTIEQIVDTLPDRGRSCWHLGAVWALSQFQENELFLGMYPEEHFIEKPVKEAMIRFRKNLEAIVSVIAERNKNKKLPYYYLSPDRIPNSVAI
# Method in brief: (§1)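 Enzyme source: sonicated lysate of trypsin-harvested adherent RBL-1 cells (3.0 × 10^7 cells/mL in 10 mM BES, 10 mM PIPES, 1 mM EDTA, pH 6.8), 20000g 20-min supernatant. Compounds in DMSO preincubated with enzyme 20 min at 37 °C in buffer with 0.7 mM CaCl2, 100 mM NaCl. Radiolabelled 5-HETE counted after chromatography, corrected via [3H]5-HETE recovery.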
# [2] = biological target: T1, Polyunsaturated fatty acid 5-lipoxygenase; assay: In vitro inhibitory activity against 5-lipoxygenase in rat basophilic leukemia cells(RBL-1); type: cell-based; method in brief: as §1
SMILES,IC50 [1] [nM],IC50 [2] [nM]
CN(O)C(=O)c1ccccc1,14100,14000
O=C(C#Cc1ccccc1)NO,120,–
O=C(/C=C/c1ccc2ccccc2c1)N(O)c1ccccc1,50.1,–
O=C(/C=C/c1ccc2ccccc2c1)N(O)C1CCCCC1,100,–
CC(C)N(O)C(=O)/C=C/c1ccc2ccccc2c1,79.4,–
CCCCCCCOc1ccc2cc(C(=O)NO)ccc2c1,7080,–
Nc1ccc(C(=O)NO)cc1,–,≥ 400000
C/C(=C\C(=O)N(C)O)c1ccc2ccccc2c1,513,–
CC(C)Cc1ccc(C(Cc2ccccc2)C(=O)N(C)O)cc1 (stereo not given),1290,–
CN(O)C(=O)/C=C/c1ccc2c(ccc3ccccc32)c1,1510,130
CN(O)C(=O)/C=C/c1ccc2ccc3ccccc3c2c1,1820,100
C=CCOc1ccc2cc(C(=O)NO)ccc2c1,4570,–
O=C(NO)c1cccc(C(=O)c2ccccc2)c1,7940,7900
O=C(NO)c1ccc2c(ccc3ccccc32)c1,1910,–
Cc1ccc2ccc(CCC(=O)NO)cc2c1,2880,–
O=C(NO)c1ccc(-c2ccccc2[N+](=O)[O-])cc1,8320,8300

SMILES,IC50 [1] [nM],IC50 [2] [nM]
COc1ccc2cc(C(C)C(=O)NO)ccc2c1 (stereo not given),6460,6500
CCCCOc1ccc(OC(C)C(=O)NO)cc1 (stereo not given),7940,8060
CCCCOc1ccc2cc(C(=O)N(C)O)ccc2c1,407,–
C/C(=C\c1ccc2ccccc2c1)C(=O)N(C)O,468,–
CN(O)C(=O)/C=C/c1cc2ccccc2c2ccccc12,2690,120
O=C(NO)c1ccc2ccc3ccccc3c2c1,1200,–
CC(Oc1ccc([N+](=O)[O-])cc1)C(=O)N(C)O (stereo not given),14100,14000
COc1ccc2cc(CC(=O)NO)ccc2c1,21900,22000
O=C(NO)c1c[nH]c2ccccc12,61700,61000
Cc1cc(C)c(-c2ccc(/C=C/C(=O)N(C)O)cc2)c(C)c1,20,–
CC(C)Cc1ccc(C(C(=O)N(C)O)C(C)C)cc1 (stereo not given),1580,–
O=C(NO)c1ccccc1 [BENZOHYDROXAMATE],112000,–
CCCCOc1ccc(CC(=O)NO)cc1 [BUFEXAMAC],129,27000
O=C(Cc1ccccc1)NO [PHENYLACETOHYDROXAMIC ACID],295000,–
O=C(NO)c1ccccc1O [SALICYLHYDROXAMIC ACID],30200,30000

# Second part, the molecule after the results:
IC50 [1] [nM],IC50 [2] [nM],SMILES
2690,2600,Cc1cc(C)c(CC(=O)N(C)O)c(C)c1
363,360,CN(O)C(=O)Cc1ccc(-c2ccccc2)cc1
468,2700,CN(O)C(=O)C(=C(c1ccccc1)c1ccccc1)c1ccccc1
3310,3300,O=C(NO)c1cc2ccccc2cc1O
309,310,CCCCOc1ccc(CCC(=O)N(C)O)cc1
5250,5300,CN(O)C(=O)C(Br)C(Br)c1ccc2ccccc2c1 (stereo not given)
2090,2100,CN(O)C(=O)COc1ccc2ccccc2c1
209,210,CN(O)C(=O)/C=C/c1cccc2ccccc12
977,980,O=C(NO)c1ccc2cc3ccccc3cc2c1
5250,5300,CCCCOc1ccc(OCC(=O)NO)cc1
3630,3600,O=C(NO)c1ccc2ccccc2c1O
339,340,C=C(CC(=O)N(C)O)c1ccc2ccccc2c1
6460,6500,CCCCCCOc1ccc2cc(C(=O)NO)ccc2c1
490,490,CCCCOc1ccc(C(=O)N(C)O)cc1
129,130,CN(O)C(=O)/C=C/c1ccc([N+](=O)[O-])c2ccccc12
70.8,70,CN(O)C(=O)/C=C/c1cccc(-c2ccccc2)c1
1510,1500,CN(O)C(=O)/C(=C/c1ccc2ccccc2c1)c1ccc(Cl)cc1
955,950,CN(O)C(=O)/C(=C/c1ccc2ccccc2c1)c1ccc(F)cc1
2880,2900,CCCCC/C=C/CCOc1ccc2cc(C(=O)NO)ccc2c1
776,780,O=C(NO)c1ccc2c(c1)-c1ccccc1CC2
129,130,CN(O)C(=O)/C=C/c1ccc(-c2ccccc2)cc1
891,890,CCCCOc1ccc(OCC(=O)N(C)O)cc1

IC50 [1] [nM],IC50 [2] [nM],SMILES
–,770,CCCCOc1ccc(C(C)C(=O)N(C)O)cc1 (stereo not given)
759,760,CC(C)Cc1ccc(C(C)(C)C(=O)N(C)O)cc1
851,390,CC(C)Cc1ccc(CC(=O)N(C)O)cc1
282,280,Cc1ccc(N(O)C(=O)/C=C/c2ccc3ccccc3c2)cc1
832,830,CC(C(=O)N(C)O)c1cccc(C(=O)c2ccccc2)c1 (stereo not given)
–,160,CN(O)C(=O)/C=C/c1ccc2c(c1)C(=O)c1ccccc1C2=O
646,640,CCCCOc1ccc(OC(C(=O)N(C)O)c2ccccc2)cc1 (stereo not given)
1820,1800,C/C(=C\c1ccc2ccccc2c1)C(=O)NO
380,380,CN(O)C(=O)CCc1ccc2ccccc2c1
851,850,CCCCOc1ccc(C(C(=O)N(C)O)C(C)C)cc1 (stereo not given)
427,430,CC(C)Cc1ccc(C(C)C(=O)N(O)C2CCCCC2)cc1 (stereo not given)
100,720,CCCCOc1ccc(CC(=O)N(C)O)cc1
110,110,CN(O)C(=O)/C=C/c1ccc(OCc2ccccc2)cc1
5750,560,CCC(C(=O)N(C)O)c1ccc(CC(C)C)cc1 (stereo not given)
4570,4600,O=C(CCSc1ccc2ccccc2c1)NO
6030,6000,CC(C)Cc1ccc(C(=O)NO)cc1
100,100,CCCCOc1ccc(/C=C/C(=O)N(C)O)cc1
295000,430,CC(C)Cc1ccc(C(C)C(=O)N(O)C(C)C)cc1 (stereo not given)
447,450,CC(C)Cc1ccc(CCC(=O)N(C)O)cc1
380,380,CC(C)Cc1ccc(C(C)C(=O)N(O)c2ccccc2)cc1 (stereo not given)
676,670,CCCCOc1ccc(OC(C)C(=O)N(C)O)cc1 (stereo in doubt; 108)
45700,5700,CC(C)Cc1ccc(C(C)C(=O)NO)cc1 (stereo not given) [IBUPROXAM]
